# Measured values: ChEMBL document CHEMBL3286275, “Identification of 1-{2-[4-chloro-1'-(2,2-dimethylpropyl)-7-hydroxy-1,2-dihydrospiro[indole-3,4'-piperidine]-1-yl]phenyl}-3-{5-chloro-[1,3]thiazolo[5,4-b]pyridin-2-yl}urea, a potent, efficacious and orally bioavailable P2Y(1) antagonist as an antiplatelet agent” (Bioorg Med Chem Lett, 2014)
# Active and inactive are the calls of the source. The rule behind the calls is not given here.
# How the values were obtained:
# [1] = system: Liver microsome; assay: Metabolic stability in human liver microsomes assessed as compound remaining; type: ADME
# Outline: (§1)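 Liver microsome stability: percent of compound remaining after incubation with […] (3 µM microsomes in some cases).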
# [2] = system: Platelet; assay: Inhibition of ADP-induced platelet aggregation in platelet-rich human plasma; type: functional
# Outline: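 Human platelet-rich plasma; aggregation triggered by 10 µM ADP; IC50 determined.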
# [3] = target: P2Y purinoceptor 1 (Homo sapiens, UniProt P47900); assay: Antagonist activity at P2Y1 receptor in human platelets by FLIPR assay in presence of 2-methylthio-ADP
# P2Y purinoceptor 1, sequence (P47900 whole entry): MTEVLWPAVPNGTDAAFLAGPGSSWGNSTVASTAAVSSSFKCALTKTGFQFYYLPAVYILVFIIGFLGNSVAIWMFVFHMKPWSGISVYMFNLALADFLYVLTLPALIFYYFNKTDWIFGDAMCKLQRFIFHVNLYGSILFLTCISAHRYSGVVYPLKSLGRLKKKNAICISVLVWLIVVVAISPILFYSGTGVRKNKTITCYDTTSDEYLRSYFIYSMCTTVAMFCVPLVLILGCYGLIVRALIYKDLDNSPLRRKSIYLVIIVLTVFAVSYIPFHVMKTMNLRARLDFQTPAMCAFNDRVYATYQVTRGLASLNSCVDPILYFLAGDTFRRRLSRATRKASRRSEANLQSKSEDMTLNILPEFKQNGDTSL
# Outline: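 Washed human platelets with endogenous P2Y1; calcium signalling read by FLIPR with reduced protein (~0.1% BSA); agonist 2-methylthio-ADP at 1 µM; IC50 given as mean ± SD.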
# [4] = system: Liver microsome; assay: Metabolic stability in rat liver microsomes assessed as compound remaining; type: ADME; outline: as §1
# [5] = system: Oryctolagus cuniculus; assay: Cardiotoxicity in rabbit assessed as QRS interval at 3 to 30 mg/kg, iv by surface electrocardiography; type: toxicity, organism-based; set-up: dose 3-30 mg/kg, route intravenous; conditions: in vivo
# Outline: (§2)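 Anesthetized rabbits given IV doses of 3, 10 and 30 mg/kg in increasing order; plasma concentrations measured; PR, QRS and QTc intervals read by surface ECG.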
# [6] = Half life in cynomolgus monkey at 0.2 mg/kg, iv and 5 mg/kg, po; type: ADME, organism-based, Macaca fascicularis; conditions: in vivo
# Outline: (§3)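 Dog and cynomolgus PK used the methanesulfonic acid salt at 0.2 mg/kg IV and 5 mg/kg PO; clearance, Vdss, half-life and oral bioavailability determined.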
# [7] = system: Plasma; assay: Plasma concentration in rabbit at 3 mg/kg, iv; type: ADME, organism-based, Oryctolagus cuniculus; set-up: dose 3 mg/kg, route intravenous; conditions: in vivo; outline: as §2
# [8] = system: Plasma; assay: Plasma concentration in rabbit at 10 mg/kg, iv; type: ADME, organism-based, Oryctolagus cuniculus; set-up: dose 10 mg/kg, route intravenous; conditions: in vivo; outline: as §2
# [9] = Plasma protein binding in human; type: ADME, cell-free; conditions: read-out: PPB (converted)
# [10] = Aqueous solubility of the compound at pH 6.5; type: physicochemical; conditions: aqueous medium
# Outline: (§4)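 Aqueous solubility taken on crystalline material: free base at pH 6.5, mono-methanesulfonic acid salt at pH 3.9.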
# [11] = Plasma protein binding in rabbit; type: ADME, cell-free, Oryctolagus cuniculus; conditions: read-out: PPB (converted)
# [12] = Oral bioavailability in dog at 5 mg/kg; type: ADME, organism-based, Canis lupus familiaris; conditions: in vivo; outline: as §3
# [13] = Clearance in cynomolgus monkey at 0.2 mg/kg, iv and 5 mg/kg, po; type: ADME, organism-based, Macaca fascicularis; conditions: in vivo; outline: as §3
# [14] = Plasma protein binding in rat; type: ADME, cell-free; conditions: read-out: PPB (converted)
# [15] = system: Plasma; assay: Plasma concentration in rabbit at 30 mg/kg, iv; type: ADME, organism-based, Oryctolagus cuniculus; set-up: dose 30 mg/kg, route intravenous; conditions: in vivo; outline: as §2
# [16] = system: Rattus norvegicus; assay: Toxicity in rat assessed as prolongation of cuticle bleeding time at 10 mg/kg, po relative to control; type: organism-based; set-up: dose 10 mg/kg, route oral; conditions: in vivo
# Outline: (§5)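 Pentobarbital-anesthetized rats dosed by oral gavage 1 h before bleeding-time induction. Vehicle was 1 ml/kg of 10% N,N-dimethylacetamide/90% dextrose 5% water, and compound was given at 0.3, 1, 3 and 10 mg/kg. Cuticle and mesenteric bleeding times were measured and expressed as fold prolongation relative to vehicle. Group sizes were indicated per group.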
# [17] = Clearance in dog at 0.2 mg/kg, iv and 5 mg/kg, po; type: ADME, organism-based, Canis lupus familiaris; conditions: in vivo; outline: as §3
# [18] = system: Rattus norvegicus; assay: Antithrombotic activity in pentobarbital anesthetized rat assessed as reduction in FeCl2-induced thrombus weight at 10 mg/kg, po administered 1 hr prior to FeCl2 challenge; type: functional; set-up: scale not given: the % may be the effect or the level left
# Outline: (§6)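 Pentobarbital-anesthetized rats; vehicle (1 ml/kg of 10% N,N-dimethylacetamide/90% dextrose 5% water) or 0.3, 1, 3, 10 mg/kg by oral gavage 1 h before FeCl2-induced carotid thrombosis or cuticle/mesenteric bleeding time. End points were thrombus weight and blood flow. Blood was drawn at the end of the thrombosis protocol for ex vivo aggregation. ID50 values derived; SEM reported.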
# [19] = target: T1, P2X purinoceptor 1 (Homo sapiens, UniProt P51575); assay: Antagonist activity at P2X1 receptor (unknown origin) by FLIPR assay
# T1 sequence (P51575 whole entry): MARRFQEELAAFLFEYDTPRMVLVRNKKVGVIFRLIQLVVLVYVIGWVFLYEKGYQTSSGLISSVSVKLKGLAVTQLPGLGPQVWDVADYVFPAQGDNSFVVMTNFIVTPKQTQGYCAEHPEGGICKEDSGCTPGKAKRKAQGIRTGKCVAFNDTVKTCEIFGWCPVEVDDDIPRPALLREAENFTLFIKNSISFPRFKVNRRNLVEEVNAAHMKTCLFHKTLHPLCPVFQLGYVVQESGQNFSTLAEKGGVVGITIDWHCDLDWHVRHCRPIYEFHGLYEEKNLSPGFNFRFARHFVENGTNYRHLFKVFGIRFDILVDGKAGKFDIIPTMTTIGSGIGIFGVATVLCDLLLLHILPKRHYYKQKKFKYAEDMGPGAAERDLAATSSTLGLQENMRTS
# [20] = system: Blood; assay: Drug uptake in rat blood at 0.3 mg/kg, po; type: ADME, organism-based; set-up: dose 0.3 mg/kg, route oral; conditions: in vivo, read-out: Drug uptake
# [21] = system: Blood; assay: Drug uptake in rat blood at 3 mg/kg, po; type: ADME, organism-based; set-up: dose 3 mg/kg, route oral; conditions: in vivo, read-out: Drug uptake
# [22] = Volume of distribution at steady state in cynomolgus monkey at 0.2 mg/kg, iv and 5 mg/kg, po; type: ADME, organism-based, Macaca fascicularis; conditions: in vivo, read-out: Vdss; outline: as §3
# [23] = system: Rattus norvegicus; assay: Antithrombotic activity in po dosed pentobarbital anesthetized rat assessed as maintainance of blood flow administered 1 hr prior to FeCl2 challenge; type: functional, organism-based; outline: as §6
# [24] = system: Rattus norvegicus; assay: Antiplatelet activity in pentobarbital anesthetized rat assessed as reduction in platelet aggregation at 10 mg/kg, po; type: functional; set-up: scale not given: the % may be the effect or the level left; outline: as §6
# [25] = target: hERG (KCNH2) (Homo sapiens, UniProt Q12809); assay: Inhibition of human ERG channel at 1 uM by patch clamp technique
# hERG (KCNH2), sequence (Q12809 whole entry): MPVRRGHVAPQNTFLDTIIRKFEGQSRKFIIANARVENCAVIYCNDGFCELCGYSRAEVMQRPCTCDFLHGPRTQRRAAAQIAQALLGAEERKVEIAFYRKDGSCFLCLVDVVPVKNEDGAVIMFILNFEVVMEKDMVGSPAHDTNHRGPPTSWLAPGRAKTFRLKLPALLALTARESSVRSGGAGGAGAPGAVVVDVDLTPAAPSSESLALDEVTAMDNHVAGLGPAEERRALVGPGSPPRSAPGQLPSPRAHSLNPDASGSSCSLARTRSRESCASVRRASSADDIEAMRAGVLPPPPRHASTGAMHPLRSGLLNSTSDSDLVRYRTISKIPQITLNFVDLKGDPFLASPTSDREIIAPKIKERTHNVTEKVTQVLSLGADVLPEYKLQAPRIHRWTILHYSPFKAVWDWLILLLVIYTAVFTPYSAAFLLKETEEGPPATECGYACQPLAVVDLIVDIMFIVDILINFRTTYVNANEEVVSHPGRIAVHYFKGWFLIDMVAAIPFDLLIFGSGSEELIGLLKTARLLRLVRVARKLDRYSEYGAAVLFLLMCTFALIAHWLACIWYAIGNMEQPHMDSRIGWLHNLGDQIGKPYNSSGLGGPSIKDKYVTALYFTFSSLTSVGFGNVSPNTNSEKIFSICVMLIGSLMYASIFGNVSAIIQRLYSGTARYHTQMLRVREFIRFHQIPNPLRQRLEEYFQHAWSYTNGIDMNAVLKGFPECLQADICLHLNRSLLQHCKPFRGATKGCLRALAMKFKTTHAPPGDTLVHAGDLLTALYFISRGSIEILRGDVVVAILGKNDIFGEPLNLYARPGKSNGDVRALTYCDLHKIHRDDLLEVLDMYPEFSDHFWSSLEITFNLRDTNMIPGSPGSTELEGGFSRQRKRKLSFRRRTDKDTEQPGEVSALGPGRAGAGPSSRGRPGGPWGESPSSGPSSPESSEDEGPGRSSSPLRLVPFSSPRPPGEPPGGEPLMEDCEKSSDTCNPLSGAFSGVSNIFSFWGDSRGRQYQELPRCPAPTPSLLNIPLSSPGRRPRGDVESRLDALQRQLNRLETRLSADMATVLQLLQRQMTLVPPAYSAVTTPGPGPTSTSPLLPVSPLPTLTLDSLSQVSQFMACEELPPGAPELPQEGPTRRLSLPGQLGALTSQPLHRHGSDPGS
# Outline: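 hERG current measured in vitro by patch clamp at 1 µM.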
# [26] = system: Rattus norvegicus; assay: Toxicity in rat assessed as prolongation of mesentric bleeding time at 10 mg/kg, po relative to control; type: organism-based; set-up: dose 10 mg/kg, route oral; conditions: in vivo; outline: as §5
# [27] = Half life in dog at 0.2 mg/kg, iv and 5 mg/kg, po; type: ADME, organism-based, Canis lupus familiaris; conditions: in vivo; outline: as §3
# [28] = target: P2Y purinoceptor 2 (Homo sapiens, UniProt P41231); assay: Antagonist activity at P2Y2 receptor (unknown origin)
# P2Y purinoceptor 2, sequence (P41231 whole entry): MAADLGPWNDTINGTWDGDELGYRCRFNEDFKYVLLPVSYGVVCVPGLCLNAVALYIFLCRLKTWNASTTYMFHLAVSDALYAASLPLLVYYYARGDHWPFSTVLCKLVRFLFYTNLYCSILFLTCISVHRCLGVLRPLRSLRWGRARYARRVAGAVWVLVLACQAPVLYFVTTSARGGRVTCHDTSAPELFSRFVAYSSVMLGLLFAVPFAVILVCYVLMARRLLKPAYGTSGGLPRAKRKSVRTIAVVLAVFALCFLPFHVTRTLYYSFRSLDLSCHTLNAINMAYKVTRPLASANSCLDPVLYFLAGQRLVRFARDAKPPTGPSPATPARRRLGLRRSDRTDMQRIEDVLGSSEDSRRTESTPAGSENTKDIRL
# [29] = system: Blood; assay: Drug uptake in rat blood at 10 mg/kg, po; type: ADME, organism-based; set-up: dose 10 mg/kg, route oral; conditions: in vivo, read-out: Drug uptake
# [30] = system: Rattus norvegicus; assay: Antithrombotic activity in po dosed pentobarbital anesthetized rat assessed as reduction in FeCl2-induced thrombus weight administered 1 hr prior to FeCl2 challenge
# [31] = system: Rattus norvegicus; assay: Antithrombotic activity in pentobarbital anesthetized rat assessed as preservation of blood flow at 10 mg/kg, po administered 1 hr prior to FeCl2 challenge; type: functional, organism-based; set-up: dose 10 mg/kg; outline: as §6
# [32] = system: Oryctolagus cuniculus; assay: Cardiotoxicity in rabbit assessed as increase in QTc at 10 to 30 mg/kg, iv by surface electrocardiography; type: toxicity, organism-based; set-up: dose 10-30 mg/kg, route intravenous; conditions: in vivo; outline: as §2
# [33] = Oral bioavailability in cynomolgus monkey at 5 mg/kg; type: ADME, organism-based, Macaca fascicularis; conditions: in vivo; outline: as §3
# [34] = Volume of distribution at steady state in dog at 0.2 mg/kg, iv and 5 mg/kg, po; type: ADME, organism-based, Canis lupus familiaris; conditions: in vivo, read-out: Vdss; outline: as §3
# [35] = system: Rattus norvegicus; assay: Toxicity in po dosed pentobarbital anesthetized rat assessed as prolongation of bleeding time measured after 1 hr; type: organism-based; conditions: in vivo; outline: as §6
# [36] = target: P2Y purinoceptor 12 (Homo sapiens, UniProt Q9H244); assay: Antagonist activity at P2Y12 receptor (unknown origin)
# P2Y purinoceptor 12, sequence (Q9H244 whole entry): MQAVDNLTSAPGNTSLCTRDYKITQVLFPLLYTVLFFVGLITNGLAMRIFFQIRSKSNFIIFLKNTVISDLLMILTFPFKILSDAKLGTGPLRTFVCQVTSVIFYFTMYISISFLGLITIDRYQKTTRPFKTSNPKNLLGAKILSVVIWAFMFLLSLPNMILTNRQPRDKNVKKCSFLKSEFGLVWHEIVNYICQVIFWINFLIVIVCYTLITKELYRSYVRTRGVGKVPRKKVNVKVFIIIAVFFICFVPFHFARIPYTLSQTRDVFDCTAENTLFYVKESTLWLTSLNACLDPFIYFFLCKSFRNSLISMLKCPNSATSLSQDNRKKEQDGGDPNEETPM
# [37] = system: Blood; assay: Drug uptake in rat blood at 1 mg/kg, po; type: ADME, organism-based; set-up: dose 1 mg/kg, route oral; conditions: in vivo, read-out: Drug uptake
# [38] = system: Rattus norvegicus; assay: Ex vivo inhibition of platelet aggregation in po dosed pentobarbital anesthetized rat administered 1 hr prior to FeCl2 challenge; type: functional; outline: as §6
# [39] = Aqueous solubility of the compound at pH 3.9; type: physicochemical; conditions: aqueous medium, read-out: Activity; outline: as §4
# [40] = system: Oryctolagus cuniculus; assay: Cardiotoxicity in rabbit assessed as PR interval at 3 to 30 mg/kg, iv by surface electrocardiography; type: toxicity, organism-based; set-up: dose 3-30 mg/kg, route intravenous; conditions: in vivo; outline: as §2
structure (smiles),measurement,setting,value
CC(C)(C)CN1CCC2(CC1)CN(c1ccccc1NC(=O)Nc1ccc(OC(F)(F)F)cc1)c1c(O)ccc(Cl)c12,Stability,[1],79%
same,IC50,[2],450 nM
same,IC50,[3],0.04 nM
same,Stability,[4],88%
CC(C)(C)CN1CCC2(CC1)CN(c1ccccc1NC(=O)Nc1ccc(OC(F)(F)F)cc1)c1ccc(O)cc12,IC50,[3],> 150 nM
CC(C)(C)CN1CCC2(CC1)CN(c1ccccc1NC(=O)Nc1ccc(OC(F)(F)F)cc1)c1cccc(O)c12,IC50,[3],> 150 nM
CC(C)(C)CN1CCC2(CC1)CN(c1ccccc1NC(=O)Nc1nc3ccc(Cl)nc3s1)c1c(O)ccc(Cl)c12,Activity,[5],Non-toxic
same,half-life,[6],8.2 h
same,concentration,[7],24000 nM
same,concentration,[8],62000 nM
same,Stability,[1],94%
same,fraction unbound,[9],0.007
same,solubility,[10],< 1 µg/mL
same,fraction unbound,[11],0.007
same,bioavailability,[12],27%
same,clearance,[13],7.7 mL/min/kg
same,fraction unbound,[14],0.002
same,concentration,[15],158000 nM
same,fold change (FC),[16],2.5
same,clearance,[17],4 mL/min/kg
same,Activity,[18],66%
same,IC50,[2],130 nM
same,IC50,[19],180 nM
same,concentration,[20],7 nM
same,concentration,[21],81 nM
same,Vd,[22],3.3 L/kg
same,Activity,[23],Dose-dependent effect
same,Activity,[24],74%
same,inhibition at 1 µM,[25],96%
same,fold change (FC),[26],2.2
same,half-life,[27],9.4 h
same,IC50,[28],> 10000 nM
same,concentration,[29],240 nM
same,IC50,[30],130 nM
same,ED50,"[30]; po, read-out: ID50",7.3 mg/kg
same,Activity,[31],Active
same,Activity,[32],Non-toxic
same,IC50,[3],0.12 nM
same,bioavailability,[33],22%
same,Stability,[4],93%
same,Vd,[34],2.5 L/kg
same,Activity,[35],Dose-dependent effect
same,IC50,[36],> 10000 nM
same,concentration,[37],39 nM
same,Activity,[38],Dose-dependent effect
same,ED50,[38]; read-out: ID50 (the source's name),6.6 mg/kg
same,solubility,[39],680 µg/mL
same,Activity,[40],Non-toxic
